Data reported in ChEMBL document CHEMBL1149798, “Synthesis, computational study and cytotoxic activity of new 4-hydroxycoumarin derivatives” (Eur J Med Chem, 2008).

How the values were obtained:
[1] = system: HL-60; assay: Cytotoxicity against human HL60 cells after 72 hrs by MTT assay; type: functional, cell-based; conditions: HL-60, 72 h
Method in brief: (§1)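 Exponentially growing cells were seeded at 3.5 × 10⁵ cells/ml (adherent EJ) or 1 × 10⁵ cells/ml (suspension HL-60), grown 24 h, then exposed continuously for 72 h. Drugs came from fresh DMSO stocks diluted in medium to ≤0.5% final DMSO, with eight wells per concentration. MTT (10 mg/ml PBS stock) was added for 4 h at 37 °C, formazan dissolved in 5% HCOOH/2-propanol, and read at 580 nm. IC50 was taken from a sigmoidal non-linear fit of survival as % of untreated control.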

[2] = Cytotoxicity against human […] cells after 72 hrs by MTT assay; type: functional, cell-based; method in brief: as §1
[3] = system: Strongylocentrotus purpuratus; assay: Inhibition of Strongylocentrotus purpuratus embryos cleavage at 10 uM; type: functional

Compound | IC50 [1] | IC50 [2] | inhibition at 10 µM [3]
CCOC(=O)C(C(C)=O)C(c1ccc(O)cc1)c1c(O)c2ccccc2oc1=O (stereo not drawn) | > 200 µM | > 200 µM | 
CCOC(=O)C(C(C)=O)C(c1ccc(C(=O)O)cc1)c1c(O)c2ccccc2oc1=O (stereo not drawn) | > 200 µM | > 200 µM | 
CCOC(=O)C(C(C)=O)C(c1cccc([N+](=O)[O-])c1)c1c(O)c2ccccc2oc1=O (stereo not drawn) | 90.8 µM | 172 µM | 
CCOC(=O)C(C(C)=O)C(c1ccc([N+](=O)[O-])cc1)c1c(O)c2ccccc2oc1=O (stereo not drawn) | > 200 µM | > 200 µM | 
N[C@@H](Cc1ccc(N(CCCl)CCCl)cc1)C(=O)O [MELPHALAN] | 11.4 µM | 22.1 µM | 
O=c1oc2ccccc2c(O)c1Cc1c(O)c2ccccc2oc1=O [DICUMAROL] |  |  | 50%
CCOC(=O)C(C(C)=O)C(c1ccc(O)c(O)c1)c1c(O)c2ccccc2oc1=O (stereo not drawn) | 35.1 µM | 116 µM | 
